Source: the array DNA melting data of Ke et al. (doi:10.1101/2024.01.08.574731)

Experiments:
[1] = folding enthalpy; higher = less favourable; fluorescence melt of hairpins on a sequencing array, two-state fit; settings: sodium 0.088 M
In short: (§1)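 Bootstrapped two-state fits yielded melting temperature and folding enthalpy for library hairpins. Cy3 fluorescence, with annealed Cy3 and quencher oligos, was imaged on a sequenced MiSeq flow cell in 50 mM Na-HEPES pH 8.0, 25 mM NaCl in 2.5 °C steps up to 60 °C, and normalised to pre-quench Cy3 and to control constructs. Four replicates were combined by inverse variance, and fitted temperatures were raised by 9.35 °C to match UV melts.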

[2] = melting temperature; fluorescence melt of hairpins on a sequencing array, two-state fit, raised by 9.35 °C to match UV melts; settings: sodium 0.088 M
In short: as §1

Sequence | folding enthalpy [1] [kcal/mol] | Tm [2] [°C]
GCATGAGGAAACTTATGC ((((.((....)).)))) | -34.7 | 44.2
GCATGAGGAAACTTGTGC (((..((....))..))) | -26.6 | 35.9
GCATGCACGAAAGTGTGC (((..(((....)))))) | -13.3 | 42.5
GCATGCGGAAACGCACAC (..((((....))))..) | -9.47 | 27.7
GCATGGCGAAAGCAAGGC ((.(.((....)).).)) | -17.2 | 49.5
GCATGGCGAAAGCAATGC ((((.((....)).)))) | -30.6 | 64.8
GCATGGCGAAAGCAGTGC (((..((....))..))) | -19.7 | 56.5
GCATGGCGAAAGCCAAGC ((.((((....)))).)) | -17.6 | 61.6
GCATGGCGAAAGCTCTGC (((..((....))..))) | -18 | 43.2
GCATGGGAAACCATGC ((((((....)))))) | -34.4 | 65.6
GCATGGGCGAAAGCCTGC (((..(((....)))))) | -16.3 | 48.7
GCATGGGGAAACCCACAC (..((((....))))..) | -14.2 | 29
GCATGGGGAAACTCGTGC (((.(.(....).).))) | -26.2 | 41
GCATGTACGAAAGTATGC (((..(((....)))))) | -29.3 | 43.8
GCATGTCGAAAGACGTGC (((.(((....))).))) | -36.8 | 65.6
GCATGTGGAAACACACGC ((.((((....)))).)) | -25.8 | 46
GCATGTGGAAACGCATGC (((((.(....).))))) | -44.7 | 55.9
GCATGTGGAAACGTATGC ((((..(....)..)))) | -26.3 | 41
GCATTACGAAAGTAGTGC (((.(((....))).))) | -31.7 | 52.4
GCATTCCGAAAGGAGTGC (((.(((....))).))) | -40 | 58.4
GCATTCGAAAGAAAATGC ((((((....)))..))) | -24.8 | 34.6
GCATTCGGAAACGAATAC (.(((((....))))).) | -19.8 | 37
GCATTGCGAAAGCATCGC ((..(((....)))..)) | -11.8 | 52.9

Sequence | folding enthalpy [1] [kcal/mol] | Tm [2] [°C]
GCATTGCGAAAGCATGGC ((..(((....)))..)) | -19.9 | 45.8
GCATTGCGAAAGCCACGC ((.(.((....)).).)) | -8.66 | 38.2
GCATTGCGAAAGCGCTGC (((..((....))..))) | -18.8 | 45.7
GCATTGCGAAAGCGGTGC (((..((....))..))) | -22.3 | 58.8
GCATTGCGAAAGCTATGC ((((.((....)).)))) | -38.9 | 62.5
GCATTTGGAAACAAACGC ((.((((....)))).)) | -30.1 | 37.2
GCATTTGGAAACGAATGC (((((.(....).))))) | -41.8 | 49
GCATTTTCGAAAGAATGC (((..(((....)))))) | -28.4 | 35.5
GCCAAACGAAAGTTCGGC (((.(((....))).))) | -36.8 | 51.3
GCCAACACGAAAGTGGGC (((..(((....)))))) | -24.9 | 52.7
GCCAACCCGAAAGGGGGC (((..(((....)))))) | -18.8 | 51.8
GCCAACCGAAAGGTGGGC (((.(((....))).))) | -40.6 | 68.4
GCCAACGAAAGTTAGGGC ((((((....)))..))) | -23.5 | 46.6
GCCAACGAAAGTTATGGC ((((((....)))..))) | -30.7 | 45.7
GCCAACGGAAACGTCAGC ((..(((....)))..)) | -12.1 | 28.3
GCCAAGAAATTGGC (((((....))))) | -21.6 | 52.3
GCCAAGCCGAAAGGCGGC (((..(((....)))))) | -16.1 | 64.2
GCCAAGCGAAAGCCGGGC (((..((....))..))) | -22.4 | 57.7
GCCAAGCGAAAGCGGGGC (((..((....))..))) | -28.6 | 68.3
GCCAAGCGAAAGCGTTGC ((.(.((....)).).)) | -11.6 | 40.1
GCCAAGCGAAAGCTTTGC ((.((((....)))).)) | -21.4 | 53.4
GCCAAGGGAAACCCTAGC ((.(.((....)).).)) | -17.6 | 28.8
GCCAATGAAAATTGGC ((((((....)))))) | -30.7 | 59.9

Sequence | folding enthalpy [1] [kcal/mol] | Tm [2] [°C]
GCCAATGGAAACATTAGC ((.((((....)))).)) | -17.4 | 32.1
GCCAATGGAAACGTTGGC (((((.(....).))))) | -49.3 | 53.7
GCCACCCGAAAGGGAGGC (((.(((....))).))) | -44.3 | 67.8
GCCACCCGAAAGGGGGC (((.(((....)))))) | -22.8 | 68.5
GCCACCGAAAGGTCAGGC ((((((....)))..))) | -23.1 | 48.4
GCCACCGAAAGGTGCGGC ((((((....)))..))) | -13.1 | 60.8
GCCACCGAAAGGTGTGGC ((((((....)))..))) | -17.5 | 58.2
GCCACCGAAAGGTTAGGC ((((((....)))..))) | -25.5 | 51.1
GCCACCGAAAGGTTTGGC ((((((....)))..))) | -26.6 | 48.7
GCCACCGGAAACGGCAGC ((..(((....)))..)) | -15.6 | 31
GCCACCGGAAACGGTAGC ((.((((....)))).)) | -21.2 | 48.1
GCCACGCCGAAAGGCGGC (((..(((....)))))) | -7.28 | 48.3
GCCACGCGAAAGCATGGC ((((.((....)).)))) | -32.9 | 66.8
GCCACGCGAAAGCCGGGC (((..((....))..))) | -24.1 | 58
GCCACGCGAAAGCCTCGC ((.(.((....)).).)) | -7.67 | 27
GCCACGCGAAAGCGCAGC ((..(((....)))..)) | -10.6 | 43.6
GCCACGCGAAAGCGGTGC ((..(((....)))..)) | -13.3 | 50.1
GCCACGCGAAAGCTCGGC (((..((....))..))) | -22 | 51.2
GCCACGCGAAAGCTGGGC (((..((....))..))) | -27 | 60
GCCACGCGAAAGCTTCGC ((.(.((....)).).)) | -7.03 | 33.6
GCCACGGGAAACCGCGAC (.(.(((....))).).) | -12.1 | 29.1
GCCACGGGAAACCGTGAC (.(((((....))))).) | -16.5 | 51.1
GCCACGGGAAACTGTGGC (((((.(....).))))) | -43.2 | 63.2

Sequence | folding enthalpy [1] [kcal/mol] | Tm [2] [°C]
GCCACTGCGAAAGCAGGC (((..(((....)))))) | -8.9 | 46
GCCACTGGAAACAGCGAC (.(.(((....))).).) | -13.9 | 26
GCCAGACGAAAGTCAGGC (((.(((....))).))) | -32.6 | 64.8
GCCAGCCCGAAAGGGGGC (((..(((....)))))) | -14.7 | 55.3
GCCAGCCGAAAGGCCGGC (((.(((....))).))) | -27.4 | 68.4
GCCAGCGAAAGCTAGGC ((((((....))).))) | -25.9 | 66
GCCAGCGAAAGCTCAGGC ((((((....)))..))) | -30.4 | 49.9
GCCAGCGAAAGCTGCGGC ((((((....)))..))) | -13 | 61.4
GCCAGCGAAAGCTGTGGC ((((((....)))..))) | -15.1 | 56.6
GCCAGGACGAAAGTCGGC (((..(((....)))))) | -27.3 | 52.6
GCCAGGCGAAAGCAGGGC (((..((....))..))) | -32.1 | 64
GCCAGGCGAAAGCCCAGC ((..(((....)))..)) | -13.5 | 40.2
GCCAGGCGAAAGCTGGGC (((..((....))..))) | -27.1 | 62.9
GCCAGGGAAACCTGGC ((((((....)))))) | -37.4 | 69.2
GCCAGGGGAAACCCCAGC ((..(((....)))..)) | -21.5 | 38.3
GCCAGTACGAAAGTAGGC (((..(((....)))))) | -23.8 | 43.4
GCCAGTCGAAAGACCGGC (((.(((....))).))) | -36.4 | 55.3
GCCATAGCGAAAGCTGGC (((..(((....)))))) | -25.5 | 56.5
GCCATAGGAAACTACGGC (((.(((....))).))) | -29.9 | 40.6
GCCATAGGAAACTATGAC (.(((((....))))).) | -18.2 | 34.1
GCCATCGAAAGATCGGC ((((((....))).))) | -24.7 | 48.2
GCCATCGAAAGATGTGGC ((((((....)))..))) | -23.4 | 46.6
